An excerpt weighted towards active compounds, which were near 11% of everything screened.
mHtt clearance: mutant huntingtin protein clearance; HeLa Exon1htt(103Q)mCFP, aggregate imaging; zero = plate's median compound well; inhibition, % at 1.5 µM; 47,000 tested, 0.42% active;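 active = inhibition of aggregate fluorescence above about 70%, also judged a hit by eye on the cell image, limit read from the data, passing the limit was not always enough; inconclusive = no rule stated for this call; inactive = not judged a hit on image review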;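 also: cells exposed to compound for three days before fixation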
M1 agonist: activates the M1 muscarinic receptor; 64,000 tested, 3% active; CHO-M1 cells, Fluo-4 calcium fluorescence, agonist mode; active compounds read high; AID 626; B-score at 10 µM;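 active = fluorescence rise, raw or as B-score row- and column-corrected plate score, outside the 99.7% band of its plate's samples, either direction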
D1 mod: allosterically modulates the human D1 dopamine receptor | P21728 | HEK293 D1, CRE-luciferase, dopamine EC30 potentiation; actives deviate in either direction | B-score at 10 µM | 58,000 tested, 5.9% active;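 active = luminescence count or its row- and column-corrected plate score outside the 99.7% band of the plate's sample wells, on either side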
Target sequence (P21728 whole entry, looked up): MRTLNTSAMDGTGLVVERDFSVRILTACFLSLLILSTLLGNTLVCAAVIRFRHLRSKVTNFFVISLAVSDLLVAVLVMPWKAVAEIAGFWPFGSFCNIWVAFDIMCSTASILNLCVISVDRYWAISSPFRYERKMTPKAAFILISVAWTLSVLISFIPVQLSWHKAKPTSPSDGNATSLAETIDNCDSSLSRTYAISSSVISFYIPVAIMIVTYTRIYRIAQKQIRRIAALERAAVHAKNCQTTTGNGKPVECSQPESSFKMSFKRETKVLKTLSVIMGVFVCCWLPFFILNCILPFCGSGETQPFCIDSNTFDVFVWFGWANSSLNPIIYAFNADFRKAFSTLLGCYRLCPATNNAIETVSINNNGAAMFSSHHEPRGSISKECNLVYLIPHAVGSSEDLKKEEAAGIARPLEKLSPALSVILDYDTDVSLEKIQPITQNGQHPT
RORA act: RORA (human) activation; P35398; CHO-K1 Gal4-RORA LBD luciferase reporter, luminescence; percent increase over mock-subtracted basal signal; activation, % at 10 µM; 65,000 tested, 1.5% active; AID 560;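 active = activation above the mean of all tested compounds plus 3 SD, cut at about 49% in these data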
SF1 activator: SF-1 (human) activation | CHO-K1 Gal4-SF-1 LBD luciferase reporter; % increase over DMSO SF-1-specific signal | AID 522 | activation, % at 10 µM | 65,000 tested, 1.9% active;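 active = activation above the mean activation of all tested compounds plus 3 SD, cut at about 50% in these data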
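Material: CHO-K1 cells with Gal4–hSF-1 LBD chimera plus Gal4-driven luciferase / Input: 4,000 CHO-K1 cells per well / Incubation: compound exposure 20 h at 37 °C / Signal: luminescence read 15 min after SteadyLite luciferase reagent, after room-temperature equilibration / Read-out: percent activation versus DMSO / Benchmarks: DMSO negative control and −SF1 background wells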
M1 antag: blocks the rat M1 muscarinic receptor response to acetylcholine. CHO-M1 cells, Fluo-4 calcium, ACh EC80 antagonist mode; active compounds read low. B-score at 10 µM. 64,000 tested, 3.4% active. AID 628;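 active = calcium fluorescence response, raw or row-and-column corrected B-score, differing from the plate sample mean either way at a set confidence level, mostly lower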
D1 PAM confirm: confirmation of human D1 dopamine receptor allosteric modulators; AID 642; 2,200 tested, 88% active; HEK293 D1 CRE-luciferase, dopamine EC30 potentiation; active compounds read high; shares compounds with D1 mod; luminescence at 10 µM;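 active = luminescence in either of two replicates above the same-plate mean plus 3 SD of the low-dose dopamine control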
D1 no dopamine: activates D1 CRE-luciferase signal without dopamine present; 1,900 tested, 0.8% active; luminescence at 10 µM; shares compounds with D1 mod; HEK293 D1 CRE-luciferase, luminescence, no dopamine; active compounds read high; in the data active = luminescence above about 3900
Isoprot counter: alters isoproterenol CRE-luciferase response in HEK293 cells. HEK293 D1 CRE-luciferase, isoproterenol EC30 counter-screen. shares compounds with D1 mod. calls only at 10 µM. 2,200 tested, 63% active;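 active = luminescence in either replicate above plate mean of wells with a partly effective reference agonist dose plus 3 SD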;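 also: isoproterenol raises cAMP through native beta-adrenoceptor Gs so signal bypasses D1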
Numbers stand for hits; - = inactive; ? = inconclusive; . = not tested or not shown; + = active, no number.

SMILES	mHtt clearance	M1 agonist	D1 mod	RORA act	SF1 activator	M1 antag	D1 PAM confirm	D1 no dopamine	Isoprot counter
CC(=O)Nc1cccc(NC(=O)c2c(-c3c(Cl)cccc3Cl)noc2C)c1	-	-	.	-	-	-	.	.	.
CCc1nc(N)c(C#N)c(-c2ccncc2)c1C	.	-	4.4	-	-	-	15468	-	-
COc1cc2nc(CN3CCN(c4ncc(C(F)(F)F)cc4Cl)CC3)[nH]c(=O)c2cc1OC	.	-	-	-	-	-	.	.	.
COC(=O)C(C)n1cnc2c(nnn2-c2ccc(OC)cc2)c1=O (configuration not stated)	-	-	-	-	-	-	.	.	.
Cc1ccc(CNc2oc(-c3ccco3)nc2C#N)cc1	-	-	26.9	-	-	-	18284	-	+
c1ccc(-c2nn3c(-c4ccccc4)nnc3s2)cc1	.	-	6.3	-	-	-	14100	-	-
COCc1cc(=O)n2[nH]c(-c3ccccc3)cc2n1	-	-	-	-	-	-	.	.	.
COCC(=O)Nc1nc2ccc(S(C)(=O)=O)cc2s1	.	-	-	-	-	-	.	.	.
C=CCn1c(SCc2nc3c(c(=O)[nH]c(=O)n3CCCC)n2CCC)nnc1-c1ccccc1	.	-	3.8	-	-	-	9252	-	-
CCNc1sc(C(=O)c2cccs2)c(N)c1C#N	-	-	18	-	-	-	22348	-	+
CC(=O)Nc1cccc(OCC(O)Cn2c(C)nc3ccccc32)c1 (configuration not stated)	-	.	.	.	.	.	.	.	.
CCn1c(=O)cc(OCC(=O)N2CCN(C(=O)c3ccco3)CC2)c2ccccc21	-	-	-	-	-	-	.	.	.
c1ccc(-c2n[nH]c3ccccc23)cc1	.	-	-	-	-	-	.	.	.
CCCc1nc2oc3c(NCCOCCO)ncnc3c2c2c1COC(C)(C)C2	.	.	14	-	-	.	18640	.	+
Cc1ccc(CNC(=O)C2CCC(=O)N2CCc2ccccc2)cc1 (configuration not stated)	-	.	.	.	.	.	.	.	.
O=C(NCCCN1CCC(Cc2ccccc2)CC1)C1CCC(=O)N1C1CCCC1 (configuration not stated)	.	-	-	-	-	-	.	.	.
CCn1c(SCC#N)nc2c(c1=O)C1(CCCC1)Cc1ccccc1-2	-	-	2.5	-	-	-	7420	.	-
Cc1cc(N2CCCC2)ccc1/C=N/n1cnnc1	.	-	-	.	.	-	.	.	.
CCOc1ccc(C2=Nn3c(nnc3-c3ccc(OC)cc3)SC2)cc1	?	-	7.8	-	-	-	11104	-	+
CCc1noc2c1/C(=N\O)CC(c1ccccc1)C2 (configuration not stated)	-	-	17.2	-	-	-	25792	-	+
Cc1ccc(NC(=O)N(C2=NCC(C)S2)c2ccccc2)cc1 (configuration not stated)	-	-	-	-	-	-	.	.	.
COc1ccc(CCNC(=O)c2cnn3cccnc23)cc1OC	-	-	13	-	-	-	14608	-	+
COc1ccc(C(=O)c2coc3ccc(O)c(CN4CCCC4)c23)cc1	.	-	-	-	-	-	.	.	.
c1ccc(CCc2nn3c(Cc4ccccc4)nnc3s2)cc1	-	-	-	-	-	-	.	.	.
Cc1cc(C)n(CCc2nc3c4ccccc4nc(SCc4ccc(C#N)cc4)n3n2)n1	.	-	-	-	-	-	.	.	.
SMILES	mHtt clearance	M1 agonist	D1 mod	RORA act	SF1 activator	M1 antag	D1 PAM confirm	D1 no dopamine	Isoprot counter
O=C(Nc1ccc(Cc2ccncc2)cc1)c1ccco1	-	-	-	-	-	-	.	.	.
Cc1ccc(N2CCN(C(=O)C3CCN(S(=O)(=O)c4cccc5nsnc45)CC3)CC2C)cc1 (configuration not stated)	.	-	-	-	-	-	.	.	.
c1ccc(Cc2nnc3sc(-c4ccc5c(c4)OCCO5)nn23)cc1	.	-	6.9	-	55	-	12856	-	+
CCOC(=O)N1CCN(Cc2nc(N)nc(Nc3ccc(Oc4ccccc4)cc3)n2)CC1	-	.	3.5	-	-	.	12388	-	+
N#CC1=C(N)Oc2nc(-c3ccccc3)[nH]c2C1c1cccnc1 (configuration not stated)	-	-	5.1	-	-	-	8448	-	-
CCOC(=O)c1c(C2COc3ccccc3O2)csc1NC(=O)c1ccccc1 (configuration not stated)	-	.	.	.	.	.	.	.	.
Cc1csc(NC(=O)CCn2c(=O)sc3ccccc32)n1	-	-	.	-	-	-	.	.	.
CCCN1Cc2cccc(C(=O)NCc3ccc4c(c3)OCO4)c2C1=O	.	-	11.5	-	-	-	15396	-	+
CC1CCc2nc(NCCO)nc(C(F)(F)F)c2C1 (configuration not stated)	-	-	7.5	-	-	-	13160	-	+
CN(C)c1ccc(C(CC(=O)O)NC(=O)c2ccc(Cl)cc2)cc1 (configuration not stated)	-	-	18	-	-	-	-	.	-
CC(C)c1ccc(C2C3CSCC=C3C(C#N)=C(N)C2(C#N)C#N)cc1 (configuration not stated)	-	.	.	.	.	.	.	.	.
COc1ccc(-n2cnc3cc(NCc4cccs4)ccc32)cc1	-	-	-	-	-	-	.	.	.
COc1ccc(-c2noc(CCC(=O)Nc3cccnc3)n2)cc1OC	-	-	4.7	-	-	-	17976	-	-
CCCN1Cc2cccc(C(=O)NC3CCCC3)c2C1=O	.	-	12.2	-	-	-	16648	-	+
C=CCn1c(SCc2ccc(Cl)cc2)nc2c1c(=O)[nH]c(=O)n2C	.	-	2.9	-	-	-	8180	-	+
CCC(C)NC(=O)c1cnn2c(C)c3c(nc12)CCCC3 (configuration not stated)	-	-	7	-	-	-	11440	-	+
CCC(C)N1CC23C=CC(O2)C(C(=O)OCc2ccccc2)C3C1=O (configuration not stated)	.	-	.	-	-	-	.	.	.
c1ccc(-c2n[nH]nc2-c2ccccc2)cc1	-	-	17	-	-	-	18456	.	+
c1ccc(-c2nc[nH]c2-c2ccccc2)cc1	.	-	4.9	-	-	-	13428	-	-
CCOC(=O)CSC(C)C(=O)Nc1nnc(C(C)C)s1 (configuration not stated)	.	-	-	-	-	-	.	.	.
CCCNC(=O)Cn1c(=O)oc2ccccc21	-	.	.	.	.	.	.	.	.
COc1ccc(-c2cn3c(C)c(C(=O)N4CCN(c5ccc(OC)cc5)CC4)sc3n2)cc1	.	-	-	-	-	-	.	.	.
CCOc1ccc(C2C(C#N)=C(N)SC(N)=C2C#N)cc1OCC	.	-	5.4	-	-	-	13032	-	+
c1ccc(-c2csc3nnc(SCc4ccc5c(c4)OCO5)n23)cc1	-	-	6.8	-	-	-	16212	-	+
COc1ccccc1OCc1nc(Cc2ccc(Cl)cc2)no1	-	-	-	-	-	-	.	.	.
Cc1nc2ccccc2cc1C(=O)O	-	.	.	.	.	.	.	.	.

Source: PubChem (several laboratories)
